# ChEMBL document CHEMBL1156219, “Discovery of novel N-acylsulfonamide analogs as potent and selective EP3 receptor antagonists” (Bioorg Med Chem Lett, 2010)
# How the values were obtained:
# [1] = biological target: T1, Prostaglandin E2 receptor EP3 subtype (Mus musculus, UniProt P30557); experiment: Displacement of [3H]PGE2 from mouse EP3 receptor expressed in CHO cells after 60 mins by scintillation counter; format: cell-based
# T1 sequence (P30557 whole entry): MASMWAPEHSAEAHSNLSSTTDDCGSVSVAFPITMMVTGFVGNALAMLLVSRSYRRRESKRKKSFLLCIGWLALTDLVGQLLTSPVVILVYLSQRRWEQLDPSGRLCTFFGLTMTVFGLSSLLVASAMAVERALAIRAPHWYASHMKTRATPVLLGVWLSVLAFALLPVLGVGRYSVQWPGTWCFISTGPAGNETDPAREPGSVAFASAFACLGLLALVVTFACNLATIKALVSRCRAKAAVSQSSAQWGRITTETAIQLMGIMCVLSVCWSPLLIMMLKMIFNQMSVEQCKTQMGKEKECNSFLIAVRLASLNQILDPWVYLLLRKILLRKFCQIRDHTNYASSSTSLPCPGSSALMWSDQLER
# [2] = biological target: T1, Prostaglandin E2 receptor EP3 subtype; experiment: Antagonist activity at mouse EP3 receptor expressed in CHO cells assessed as inhibition of PGE2-induced increase in intracellular calcium level after 1 hr by FDSS in presence of 1% bovine serum albumin; format: functional, cell-based
# [3] = biological target: Prostaglandin E2 receptor EP4 subtype (Mus musculus, UniProt P32240); experiment: Displacement of [3H]PGE2 from mouse EP4 receptor expressed in CHO cells after 60 mins by scintillation counter; format: cell-based
# Rattus norvegicus [4] = experiment: Inhibition of PGE2-induced uterine contraction in pregnant rat at 1 mg/kg, id; format: functional; details: route intraduodenal
# How it was run: (§1)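 Pregnant rats received test agent intraduodenally (0.3 or 1 mg/kg tested). Uterine contraction was induced with PGE2 and suppression scored as % inhibition. Each value is the mean of two experiments.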
# [5] = biological target: Prostaglandin E2 receptor EP2 subtype (Mus musculus, UniProt Q62053); experiment: Displacement of [3H]PGE2 from mouse EP2 receptor expressed in CHO cells after 60 mins by scintillation counter; format: cell-based
# [6] = biological target: T2, Prostaglandin E2 receptor EP1 subtype (Mus musculus, UniProt P35375); experiment: Displacement of [3H]PGE2 from mouse EP1 receptor expressed in CHO cells after 60 mins by scintillation counter; format: cell-based
# T2 sequence (P35375 whole entry): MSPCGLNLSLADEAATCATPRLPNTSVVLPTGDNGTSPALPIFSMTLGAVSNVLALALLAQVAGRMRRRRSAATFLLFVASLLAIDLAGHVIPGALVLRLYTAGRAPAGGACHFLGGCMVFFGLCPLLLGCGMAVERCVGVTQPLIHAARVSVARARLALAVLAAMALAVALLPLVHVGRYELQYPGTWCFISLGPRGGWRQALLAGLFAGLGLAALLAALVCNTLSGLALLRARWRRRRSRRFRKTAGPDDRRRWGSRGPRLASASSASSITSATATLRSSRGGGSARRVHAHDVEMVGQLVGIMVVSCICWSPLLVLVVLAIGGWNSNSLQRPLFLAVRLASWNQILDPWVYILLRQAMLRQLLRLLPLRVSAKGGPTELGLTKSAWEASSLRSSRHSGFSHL
# Rattus norvegicus [7] = experiment: Inhibition of PGE2-induced uterine contraction in pregnant rat at 0.3 mg/kg, id; format: functional; details: route intraduodenal; how it was run: as §1
# Rattus norvegicus [8] = experiment: Inhibition of PGE2-induced uterine contraction in id dosed pregnant rat; format: functional, organism-based; how it was run: as §1
# Rattus norvegicus [9] = experiment: Inhibition of PGE2-induced uterine contraction in pregnant rat at 3 mg/kg, po after 4 hrs; format: functional
# Prostaglandin E2 receptor EP2 subtype, sequence (Q62053 whole entry): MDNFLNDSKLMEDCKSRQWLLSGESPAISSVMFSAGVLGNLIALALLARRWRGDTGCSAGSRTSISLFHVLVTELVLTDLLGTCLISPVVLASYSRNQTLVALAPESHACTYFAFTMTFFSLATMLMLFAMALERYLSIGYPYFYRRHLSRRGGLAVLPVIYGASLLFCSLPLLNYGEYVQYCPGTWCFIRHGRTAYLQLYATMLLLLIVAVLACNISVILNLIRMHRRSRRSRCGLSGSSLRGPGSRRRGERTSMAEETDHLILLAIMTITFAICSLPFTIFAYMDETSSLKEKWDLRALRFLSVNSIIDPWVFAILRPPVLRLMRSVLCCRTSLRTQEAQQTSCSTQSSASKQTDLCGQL
# Prostaglandin E2 receptor EP4 subtype, sequence (P32240 whole entry): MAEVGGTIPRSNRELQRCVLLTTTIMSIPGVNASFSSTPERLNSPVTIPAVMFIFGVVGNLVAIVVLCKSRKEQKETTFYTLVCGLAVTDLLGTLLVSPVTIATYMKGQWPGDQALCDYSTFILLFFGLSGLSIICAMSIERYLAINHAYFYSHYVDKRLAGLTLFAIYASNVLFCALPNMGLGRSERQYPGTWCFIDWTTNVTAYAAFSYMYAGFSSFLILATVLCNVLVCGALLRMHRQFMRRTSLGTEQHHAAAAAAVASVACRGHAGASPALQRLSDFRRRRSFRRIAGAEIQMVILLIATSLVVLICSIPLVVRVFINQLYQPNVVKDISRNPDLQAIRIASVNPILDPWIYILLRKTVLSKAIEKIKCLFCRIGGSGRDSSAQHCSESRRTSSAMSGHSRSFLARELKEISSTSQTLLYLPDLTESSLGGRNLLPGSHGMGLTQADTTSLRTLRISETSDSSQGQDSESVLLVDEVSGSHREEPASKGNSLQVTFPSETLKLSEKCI
SMILES,Ki [1],IC50 [2],Ki [3],Ki [5],Ki [6],inhibition in vivo at 1 mg/kg (Rattus norvegicus [4]),inhibition in vivo at 0.3 mg/kg (Rattus norvegicus [7]),inhibition (Rattus norvegicus [8]),inhibition in vivo at 3 mg/kg (Rattus norvegicus [9])
O=C(CCc1ccc(Cn2cccn2)cc1OCCc1ccc2ccccc2c1)NS(=O)(=O)c1ccccc1,0.5 nM,140 nM,–,–,–,–,–,–,–
O=C(NS(=O)(=O)CCc1ccc(Cn2cccn2)cc1OCCc1ccc2ccccc2c1)c1ccccc1,140 nM,> 10000 nM,–,–,–,–,–,–,–
O=C(CCc1ccc(Cn2cccn2)cc1OCCc1ccc2ccccc2c1)NS(=O)(=O)c1ccccn1,1.6 nM,190 nM,–,–,–,–,–,–,–
O=C(CCc1ccc(Cn2cccn2)cc1OCCc1cccc(N2CCOCC2)c1)NS(=O)(=O)c1ccc(F)c(F)c1,0.54 nM,6.4 nM,3700 nM,> 10000 nM,560 nM,33%,–,–,–
Cc1cn(Cc2ccc(Cl)cc2Cl)c2c(/C=C/C(=O)NS(=O)(=O)c3cc(Cl)c(Cl)s3)cc(F)cc12,–,–,–,–,–,–,–,–,70%
O=C(O)CCc1ccc(Cn2cccn2)cc1OCCc1ccc2ccccc2c1,21 nM,–,–,–,–,–,–,–,–
CN(C)Cc1ccc(CCC(=O)NS(=O)(=O)c2ccc(F)c(F)c2)c(OCCc2ccc3ccccc3c2)c1,8.2 nM,24 nM,> 10000 nM,> 10000 nM,> 10000 nM,32%,–,–,–
N#Cc1cccc(OCc2ccc(CCC(=O)NS(=O)(=O)c3ccc(F)c(F)c3)c(OCCc3ccc4ccccc4c3)c2)c1,0.51 nM,24 nM,2300 nM,> 10000 nM,> 10000 nM,92%,50%,–,66%
O=C(CCc1ccc(CN2CCOCC2)cc1OCCc1ccc2ccccc2c1)NS(=O)(=O)c1ccc(F)c(F)c1,1.2 nM,47 nM,> 10000 nM,> 10000 nM,5000 nM,35%,–,–,–
O=C(CCc1ccc(Cn2cccn2)cc1OCCc1ccc2ccccc2c1)NS(=O)(=O)c1cccnc1,1 nM,150 nM,–,–,–,–,–,–,–
O=C(NCc1ccc(Cn2cccn2)cc1OCCc1ccc2ccccc2c1)NS(=O)(=O)c1ccccc1,15 nM,820 nM,–,–,–,–,–,–,–
Cc1ccc(S(=O)(=O)NC(=O)CCc2ccc(Cn3cccn3)cc2OCCc2ccc3ccccc3c2)o1,0.58 nM,88 nM,–,–,–,–,–,–,–
Cc1ccc(S(=O)(=O)NC(=O)CCc2ccc(Cn3cccn3)cc2OCCc2ccc3ccccc3c2)cc1Cl,0.43 nM,10 nM,–,–,–,–,–,–,–
O=C(CCc1ccc(Cn2cccn2)cc1OCCc1ccc2ccccc2c1)NS(=O)(=O)c1ccc(Cl)c(Cl)c1,0.45 nM,7.8 nM,–,–,–,–,–,–,–
CS(=O)(=O)NC(=O)CCc1ccc(Cn2cccn2)cc1OCCc1ccc2ccccc2c1,22 nM,> 10000 nM,–,–,–,–,–,–,–

# Second part, led by results:
Ki [1],IC50 [2],Ki [3],Ki [5],Ki [6],SMILES,inhibition in vivo at 1 mg/kg (Rattus norvegicus [4]),inhibition in vivo at 0.3 mg/kg (Rattus norvegicus [7]),inhibition (Rattus norvegicus [8]),inhibition in vivo at 3 mg/kg (Rattus norvegicus [9])
0.065 nM,18 nM,–,–,–,N#Cc1cccc(S(=O)(=O)NC(=O)CCc2ccc(Cn3cccn3)cc2OCCc2ccc3ccccc3c2)c1,–,–,–,–
0.086 nM,1.2 nM,2400 nM,> 10000 nM,2100 nM,O=C(CCc1ccc(Cn2cccn2)cc1OCCc1ccc2ccccc2c1)NS(=O)(=O)c1ccc(F)c(F)c1,76%,43%,Dose-dependent effect,–
0.27 nM,51 nM,> 10000 nM,> 10000 nM,2800 nM,O=C(CCc1ccc(Cn2cccn2)cc1OCCOc1ccccc1)NS(=O)(=O)c1ccc(F)c(F)c1,28%,–,–,–
0.16 nM,0.4 nM,710 nM,> 10000 nM,1700 nM,O=C(CCc1ccc(COc2cccnc2)cc1OCCc1ccc2ccccc2c1)NS(=O)(=O)c1ccc(F)c(F)c1,71%,44%,–,–
0.12 nM,3.8 nM,3500 nM,> 10000 nM,260 nM,CN(CCOc1cc(Cn2cccn2)ccc1CCC(=O)NS(=O)(=O)c1ccc(F)c(F)c1)c1ccccc1,50%,–,–,–
0.22 nM,5.5 nM,–,–,–,O=C(CCc1ccc(Cn2cccn2)cc1OCCc1ccc2ccccc2c1)NS(=O)(=O)c1ccc(F)c(Cl)c1,–,–,–,–
0.35 nM,110 nM,–,–,–,Cc1csc(S(=O)(=O)NC(=O)CCc2ccc(Cn3cccn3)cc2OCCc2ccc3ccccc3c2)n1,–,–,–,–
0.2 nM,59 nM,2500 nM,> 10000 nM,1300 nM,O=C(CCc1ccc(Cn2cccn2)cc1OCCc1ccccc1)NS(=O)(=O)c1ccc(F)c(F)c1,51%,29%,–,–
